Laboratory results from ChEMBL document CHEMBL3351594, “Cytotoxic dimeric epipolythiodiketopiperazines from the ascomycetous fungus Preussia typharum” (J Nat Prod, 2014).
Active and inactive are the calls of the source. The rule behind the calls is not given here.

Columns and labels:
[1] = Cytotoxicity against human Hs578T cells by SRB method; assay type: functional; conditions: Hs-578T
Procedure, shortened: (§1)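 NCI-60 in vitro drug screening panel. Values are the molar concentrations giving 50% growth inhibition (GI50) and total growth inhibition (TGI).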

HOP-92 = assay: Cytotoxicity against human HOP92 cells by SRB method; assay type: functional; procedure, shortened: as §1
Mus musculus = assay: Toxicity in athymic nude mouse xenografted with human UACC62 cells assessed as rapid and persistent weight loss at 2 mg/kg, ip; assay type: organism-based, UACC-62; design: dose 2 mg/kg, route intraperitoneal; conditions: in vivo
U-251 = assay: Cytotoxicity against human U251 cells by SRB method; assay type: functional
Procedure, shortened: (§2)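 NCI-60 in vitro screen panel of human tumor lines; GI50 (molar concentration giving 50% growth inhibition) and TGI (total growth inhibition) taken from dose–response data.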

[2] = Cytotoxicity against human OVCAR3 cells by SRB method; assay type: functional; procedure, shortened: as §1
HT-29 = assay: Cytotoxicity against human HT-29 cells by SRB method; assay type: functional; procedure, shortened: as §1
SK-MEL-2 = assay: Cytotoxicity against human SK-MEL-2 cells by SRB method; assay type: functional; procedure, shortened: as §1
DU-145 = assay: Cytotoxicity against human DU145 cells by SRB method; assay type: functional; procedure, shortened: as §1
SNB-19 = assay: Cytotoxicity against human SNB19 cells by SRB method; assay type: functional; procedure, shortened: as §2
NCI-H226 = assay: Cytotoxicity against human NCI-H226 cells by SRB method; assay type: functional; procedure, shortened: as §1
[3] = Cytotoxicity against human P-gp expressing SKOV3-M6/6 cells by SRB assay; assay type: functional
Procedure, shortened: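 SRB assay in SK-OV-3/MDR-1-6/6 cells, a single-cell clone of SKOV-3/MDR1 (P-gp). Percent cell growth follows Boyd et al. GI50 was derived from dose–response curves of percent growth. Results are mean ± SE of n = 3 or 4 independent experiments. Relative resistance is calculated against parental SK-OV-3.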

MCF7 = assay: Cytotoxicity against human MCF7 cells by SRB method; assay type: functional; procedure, shortened: as §1
MDA-MB-231 = assay: Cytotoxicity against human MDA-MB-231 cells by SRB method; assay type: functional; procedure, shortened: as §1
UACC-62 = assay: Cytotoxicity against human UACC62 cells assessed as reduction of colony formation incubated for 4 hrs followed by compound washout measured after 14 days relative to vehicle-treated control; assay type: functional, cell-based
Procedure, shortened: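 Clonogenic test: 600 UACC-62 cells (RPMI1640, 10% FBS, gentamicin) adhered, exposed 4 h to vehicle (DMSO) or compound, washed with DPBS, fresh medium, grown 14 days; fixed, 0.5% crystal violet in 10% methanol, colonies counted; duplicate/triplicate, n = 2–4 experiments; one-way ANOVA with Dunnett's vs vehicle.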

COLO 205 = assay: Cytotoxicity against human COLO205 cells by SRB method; assay type: functional; procedure, shortened: as §1
HeLa [4] = assay: Cytotoxicity against human HeLa cells; assay type: functional
[5] = Cytotoxicity against human MIAPaCa2 cells after 24 hrs by MTT assay; assay type: functional, cell-based; conditions: MIA PaCa-2, 24 h
ACHN = assay: Cytotoxicity against human ACHN cells by SRB method; assay type: functional; procedure, shortened: as §1
HeLa [6] = assay: Inhibition of Histone-lysine N-methyltransferase Su(var)3-9 in human HeLa cells assessed as high H3K9me3 expression at 200 nM after 1 to 24 hrs by immunoblotting analysis; assay type: cell-based
Procedure, shortened: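 HeLa cells treated with vehicle or 200 nM for 1–24 h; log-phase cells lysed with protease inhibitors, equal protein by SDS-PAGE, PVDF transfer, probed for H3K9me3 and actin, ECL detection.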

SN12C = assay: Cytotoxicity against human SN12C cells by SRB method; assay type: functional; procedure, shortened: as §2
NCI-H23 = assay: Cytotoxicity against human NCI-H23 cells by SRB method; assay type: functional; procedure, shortened: as §1
[7] = Cytotoxicity against human HCT116 cells by SRB method; assay type: functional; procedure, shortened: as §1
SF-295 = assay: Cytotoxicity against human SF295 cells by SRB method; assay type: functional; procedure, shortened: as §1
[8] = Cytotoxicity against human EKVX cells by SRB method; assay type: functional; procedure, shortened: as §1
[9] = Cytotoxicity against human UO31 cells by SRB method; assay type: functional; procedure, shortened: as §2
SK-MEL-5 = assay: Cytotoxicity against human SK-MEL-5 cells by SRB method; assay type: functional; procedure, shortened: as §2
SR = assay: Cytotoxicity against human SR cells by SRB method; assay type: functional; procedure, shortened: as §2
[10] = Toxicity in ip dosed athymic nude mouse xenografted with human UACC62 cells administered every 4 days; assay type: organism-based, UACC-62; conditions: in vivo
Procedure, shortened: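 Female athymic nude mice received 2 × 10^6 UACC-62 cells sc into each flank and were randomized at a median tumor volume of 150 mm3 (n = 5/group). Compound was given ip in DMSO–Cremophor (1:1) diluted in 200 μL DPBS (final ≤2.5%). Dose-tolerance testing used 10, 2 and 1.5 mg/kg (every 4 days). Mice were weighed daily for weight loss.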

SW-620 = assay: Cytotoxicity against human SW620 cells by SRB method; assay type: functional; procedure, shortened: as §2
[11] = Antitumor activity against human UACC62 cells xenografted in athymic nude mouse at 1.5 mg/kg, ip administered every 4 days relative to untreated control; assay type: functional, UACC-62; conditions: route intraperitoneal
Procedure, shortened: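 Female athymic nude mice received 2 × 10^6 UACC-62 cells sc into each flank, bilaterally. They were randomized at median tumor volume 150 mm3, n = 5 mice/group. Dosing was ip at 1.5 mg/kg every 4 days, in DMSO–Cremophor (1:1) diluted in 200 μL DPBS (DMSO and Cremophor ≤2.5% final). Tumors were measured twice weekly by caliper. T/C% = (treated final − initial mean volume) ÷ (untreated final − initial) × 100.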

786-0 = assay: Cytotoxicity against human 786-0 cells by SRB method; assay type: functional; procedure, shortened: as §1
[12] = read-out: LC50 (the source's name)

Q: For CC(C)[C@@]12SS[C@]3(C(=O)N1C)[C@@H](O)[C@]1(C45c6ccccc6N[C@H]4N4C(=O)[C@@]6(CO)SS[C@@]4(C(=O)N6C)[C@H]5O)c4ccccc4N[C@@H]1N3C2=O (stereo partly specified), which GI50 [1] is on record?
A: 26.3 nM

Q: What about the TGI [1] of the same molecule?
A: 447 nM

Q: What about the GI50 (HOP-92) of the same molecule?
A: 11 nM

Q: And the TGI (HOP-92)?
A: 28.8 nM

Q: What about the CC50 (HOP-92; [12]) of the same molecule?
A: 112 nM

Q: And the Activity (Mus musculus)?
A: Toxic

Q: What about the GI50 (U-251) of the same molecule?
A: 17.8 nM

Q: And the TGI (U-251)?
A: 61.7 nM

Q: And the CC50 (U-251; [12])?
A: 178 nM

Q: And the GI50 ([2]; OVCAR-3)?
A: 10.7 nM

Q: What about the TGI ([2]; OVCAR-3) of the same molecule?
A: 26.3 nM

Q: What about the CC50 ([2]; OVCAR-3, read-out: LC50 (the source's name)) of the same molecule?
A: 85.1 nM

Q: And the GI50 (HT-29)?
A: 5.6 nM

Q: What about the TGI (HT-29) of the same molecule?
A: 13.5 nM

Q: And the CC50 (HT-29; [12])?
A: 32.4 nM

Q: What about the GI50 (SK-MEL-2) of the same molecule?
A: 9.8 nM

Q: What about the TGI (SK-MEL-2) of the same molecule?
A: 20.4 nM

Q: What about the CC50 (SK-MEL-2; [12]) of the same molecule?
A: 43.7 nM

Q: What about the GI50 (DU-145) of the same molecule?
A: 14.8 nM

Q: What about the TGI (DU-145) of the same molecule?
A: 53.7 nM

Q: And the CC50 (DU-145; [12])?
A: 200 nM

Q: And the GI50 (SNB-19)?
A: 112 nM

Q: And the TGI (SNB-19)?
A: 513 nM

Q: What about the CC50 (SNB-19; [12]) of the same molecule?
A: 1660 nM

Q: What about the GI50 (NCI-H226) of the same molecule?
A: 10 nM

Q: What about the TGI (NCI-H226) of the same molecule?
A: 24 nM

Q: And the CC50 (NCI-H226; [12])?
A: 72.4 nM

Q: And the GI50 [3]?
A: 33 nM

Q: And the GI50 (MCF7)?
A: 10 nM

Q: And the TGI (MCF7)?
A: 55 nM

Q: What about the CC50 (MCF7; [12]) of the same molecule?
A: 166 nM

Q: What about the GI50 (MDA-MB-231) of the same molecule?
A: 18.6 nM

Q: And the TGI (MDA-MB-231)?
A: 70.8 nM

Q: What about the CC50 (MDA-MB-231; [12]) of the same molecule?
A: 324 nM

Q: What about the Activity (UACC-62) of the same molecule?
A: Dose-dependent effect

Q: And the GI50 (COLO 205)?
A: 14.8 nM

Q: And the TGI (COLO 205)?
A: 49 nM

Q: What about the CC50 (COLO 205; [12]) of the same molecule?
A: 155 nM

Q: What about the GI50 (HeLa [4]) of the same molecule?
A: 20 nM

Q: What about the IC50 [5] of the same molecule?
A: 6.6 nM

Q: What about the GI50 (ACHN) of the same molecule?
A: 15.5 nM

Q: And the TGI (ACHN)?
A: 60.3 nM

Q: What about the CC50 (ACHN; [12]) of the same molecule?
A: 234 nM

Q: And the inhibition (HeLa [6])?
A: inactive

Q: And the GI50 (SN12C)?
A: 22.9 nM

Q: And the TGI (SN12C)?
A: 525 nM

Q: What about the CC50 (SN12C; [12]) of the same molecule?
A: 1780 nM

Q: What about the GI50 (NCI-H23) of the same molecule?
A: 16.2 nM

Q: What about the TGI (NCI-H23) of the same molecule?
A: 56.2 nM

Q: What about the CC50 (NCI-H23; [12]) of the same molecule?
A: 234 nM

Q: And the GI50 ([7]; HCT-116)?
A: 12.3 nM

Q: What about the TGI ([7]; HCT-116) of the same molecule?
A: 51.3 nM

Q: And the CC50 ([7]; HCT-116, read-out: LC50 (the source's name))?
A: 162 nM

Q: And the GI50 (SF-295)?
A: 57.5 nM

Q: What about the TGI (SF-295) of the same molecule?
A: 155 nM

Q: And the CC50 (SF-295; [12])?
A: 417 nM

Q: What about the GI50 [8] of the same molecule?
A: 28.2 nM

Q: What about the TGI [8] of the same molecule?
A: 257 nM

Q: And the CC50 [8, 12]?
A: 2040 nM

Q: And the GI50 ([9]; UO-31)?
A: 9.8 nM

Q: And the TGI ([9]; UO-31)?
A: 26.3 nM

Q: What about the CC50 ([9]; UO-31, read-out: LC50 (the source's name)) of the same molecule?
A: 100 nM

Q: What about the GI50 (SK-MEL-5) of the same molecule?
A: 14.8 nM

Q: What about the TGI (SK-MEL-5) of the same molecule?
A: 57.5 nM

Q: And the CC50 (SK-MEL-5; [12])?
A: 151 nM

Q: And the GI50 (SR)?
A: 11.2 nM

Q: What about the TGI (SR) of the same molecule?
A: 31.6 nM

Q: And the CC50 (SR; [12])?
A: > 50 µM

Q: What about the MTD at 96 h [10] of the same molecule?
A: 1.5 mg/kg

Q: What about the GI50 (SW-620) of the same molecule?
A: 8.3 nM

Q: What about the TGI (SW-620) of the same molecule?
A: 31.6 nM

Q: What about the CC50 (SW-620; [12]) of the same molecule?
A: 129 nM

Q: And the T/C [11]?
A: 67%

Q: And the GI50 (786-0)?
A: 11.7 nM

Q: What about the TGI (786-0) of the same molecule?
A: 26.3 nM

Q: What about the CC50 (786-0; [12]) of the same molecule?
A: 70.8 nM
